Data: ChEMBL document CHEMBL5247575 (J Med Chem, 2018)

The molecules below were run on Escherichia coli (assay: Synergistic antibacterial activity against Escherichia coli DH10B transfected with pBC SK (-) PDC-3 assessed as meropenem MIC at 4 ug/ml by broth microdilution method). Settings: dose 4 µg/ml.
Assay type: functional
Summary of the method: (§1)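 Broth microdilution per CLSI guidelines, using custom frozen panels. […] Each partner drug was also tested alone. MICs were run in triplicate and the modal value is reported.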
`NC(=O)[C@@H]1CC[C@@H]2CN1C(=O)N2OS(=O)(=O)[O-].[Na+]` [AVIBACTAM SODIUM] was tested, and the MIC was at most 0.12 µg/mL.

The molecules below were run on Acinetobacter baumannii (assay: Synergistic antibacterial activity against Acinetobacter baumannii PR476 producing OXA-24/40 assessed as cefepime MIC at 4 ug/ml by broth microdilution method). Settings: dose 4 µg/ml.
Assay type: functional
`NC(=O)[C@@H]1CC[C@@H]2CN1C(=O)N2OS(=O)(=O)[O-].[Na+]` [AVIBACTAM SODIUM] was tested, and the MIC was 2 µg/mL.

The molecules below were run on Klebsiella pneumoniae (assay: Synergistic antibacterial activity against Klebsiella pneumoniae jefferson 1773 producing OXA-181 assessed as meropenem MIC at 4 ug/ml by broth microdilution method). Settings: dose 4 µg/ml.
Assay type: functional
`NC(=O)[C@@H]1CC[C@@H]2CN1C(=O)N2OS(=O)(=O)[O-].[Na+]` [AVIBACTAM SODIUM] showed an MIC of 1 µg/mL.

What follows are molecules tested on Klebsiella pneumoniae (assay: Synergistic antibacterial activity against Klebsiella pneumoniae 761/1723 producing KPC-3 assessed as meropenem MIC at 4 ug/ml by broth microdilution method). Settings: dose 4 µg/ml.
Assay type: functional
Work on `NC(=O)[C@@H]1CC[C@@H]2CN1C(=O)N2OS(=O)(=O)[O-].[Na+]` [AVIBACTAM SODIUM] yielded an MIC of at most 0.12 µg/mL.

These molecules were tested on Klebsiella pneumoniae (assay: Synergistic antibacterial activity against Klebsiella pneumoniae jefferson 1775 producing OXA-48 assessed as cefepime MIC at 4 ug/ml by broth microdilution method). Settings: dose 4 µg/ml.
Assay type: functional
For `NC(=O)[C@@H]1CC[C@@H]2CN1C(=O)N2OS(=O)(=O)[O-].[Na+]` [AVIBACTAM SODIUM], the MIC was at most 0.12 µg/mL.

What follows are molecules tested on Acinetobacter baumannii (assay: Synergistic antibacterial activity against Acinetobacter baumannii PR359 producing OXA-23 assessed as cefepime MIC at 4 ug/ml by broth microdilution method). Settings: dose 4 µg/ml.
Assay type: functional
`NC(=O)[C@@H]1CC[C@@H]2CN1C(=O)N2OS(=O)(=O)[O-].[Na+]` [AVIBACTAM SODIUM] gave an MIC of 16 µg/mL.

Each molecule was assayed on Acinetobacter baumannii (assay: Synergistic antibacterial activity against ADC deleted Acinetobacter baumannii assessed as meropenem MIC at 4 ug/ml by broth microdilution method). Settings: dose 4 µg/ml.
Assay type: functional
`NC(=O)[C@@H]1CC[C@@H]2CN1C(=O)N2OS(=O)(=O)[O-].[Na+]` [AVIBACTAM SODIUM] gave an MIC of at most 0.12 µg/mL.

The molecules below were run on Bacteria (assay: Inhibition of bacteria PDC-3 assessed as second order rate constant K2/K using nitrocefin as substrate). Settings: not given.
In the case of `NC(=O)[C@@H]1CC[C@@H]2CN1C(=O)N2OS(=O)(=O)[O-].[Na+]` [AVIBACTAM SODIUM], the K is reported as 2.9 10^4/M/s.

Each molecule was assayed on Acinetobacter baumannii (assay: Synergistic antibacterial activity against Acinetobacter baumannii PR323 producing OXA-24/40 assessed as cefepime MIC at 4 ug/ml by broth microdilution method). Settings: dose 4 µg/ml.
Assay type: functional
Work on `NC(=O)[C@@H]1CC[C@@H]2CN1C(=O)N2OS(=O)(=O)[O-].[Na+]` [AVIBACTAM SODIUM] yielded an MIC of over 16 µg/mL.

Each molecule was assayed on Klebsiella pneumoniae (assay: Synergistic antibacterial activity against Klebsiella pneumoniae CAV 1543 producing OXA-48 assessed as cefepime MIC at 4 ug/ml by broth microdilution method). Settings: dose 4 µg/ml.
Assay type: functional
`NC(=O)[C@@H]1CC[C@@H]2CN1C(=O)N2OS(=O)(=O)[O-].[Na+]` [AVIBACTAM SODIUM] was tested, and the MIC was 0.25 µg/mL.

These molecules were tested on Pseudomonas aeruginosa (assay: Synergistic antibacterial activity against Pseudomonas aeruginosa CL232 assessed as meropenem MIC at 4 ug/ml by broth microdilution method). Settings: dose 4 µg/ml.
Assay type: functional
In the case of `NC(=O)[C@@H]1CC[C@@H]2CN1C(=O)N2OS(=O)(=O)[O-].[Na+]` [AVIBACTAM SODIUM], the MIC is reported as over 16 µg/mL.

The molecules below were run on Acinetobacter baumannii (assay: Synergistic antibacterial activity against ADC deleted Acinetobacter baumannii transfected with pWH1266 OXA-23 assessed as meropenem MIC at 4 ug/ml by broth microdilution method). Settings: dose 4 µg/ml.
Assay type: functional
With `NC(=O)[C@@H]1CC[C@@H]2CN1C(=O)N2OS(=O)(=O)[O-].[Na+]` [AVIBACTAM SODIUM] the MIC was over 16 µg/mL.

What follows are molecules tested on Escherichia coli (assay: Synergistic antibacterial activity against Escherichia coli DH10B assessed as cefepime MIC at 4 ug/ml by broth microdilution method). Settings: dose 4 µg/ml.
Assay type: functional
`NC(=O)[C@@H]1CC[C@@H]2CN1C(=O)N2OS(=O)(=O)[O-].[Na+]` [AVIBACTAM SODIUM] was tested, and the MIC was at most 0.12 µg/mL.

These molecules were tested on Acinetobacter baumannii (assay: Synergistic antibacterial activity against Acinetobacter baumannii PR448 producing OXA-23 assessed as cefepime MIC at 4 ug/ml by broth microdilution method). Settings: dose 4 µg/ml.
Assay type: functional
`NC(=O)[C@@H]1CC[C@@H]2CN1C(=O)N2OS(=O)(=O)[O-].[Na+]` [AVIBACTAM SODIUM] gave an MIC of 16 µg/mL.

What follows are molecules tested on Klebsiella pneumoniae (assay: Synergistic antibacterial activity against Klebsiella pneumoniae NY BS producing OXA-232 assessed as meropenem MIC at 4 ug/ml by broth microdilution method). Settings: dose 4 µg/ml.
Assay type: functional
For `NC(=O)[C@@H]1CC[C@@H]2CN1C(=O)N2OS(=O)(=O)[O-].[Na+]` [AVIBACTAM SODIUM], the MIC was 0.5 µg/mL.

These molecules were tested on Escherichia coli (assay: Synergistic antibacterial activity against Escherichia coli DH10B assessed as meropenem MIC at 4 ug/ml by broth microdilution method). Settings: dose 4 µg/ml.
Assay type: functional
Molecule `NC(=O)[C@@H]1CC[C@@H]2CN1C(=O)N2OS(=O)(=O)[O-].[Na+]` [AVIBACTAM SODIUM] has an MIC of at most 0.12 µg/mL.

What follows are molecules tested on Klebsiella pneumoniae (assay: Synergistic antibacterial activity against Klebsiella pneumoniae 729/1679 producing KPC-3 assessed as meropenem MIC at 4 ug/ml by broth microdilution method). Settings: dose 4 µg/ml.
Assay type: functional
Summary of the method: as §1
`NC(=O)[C@@H]1CC[C@@H]2CN1C(=O)N2OS(=O)(=O)[O-].[Na+]` [AVIBACTAM SODIUM] gave an MIC of at most 0.12 µg/mL.

The molecules below were run on Acinetobacter baumannii (assay: Synergistic antibacterial activity against Acinetobacter baumannii PR474 producing OXA-23/24/40 assessed as meropenem MIC at 4 ug/ml by broth microdilution method). Settings: dose 4 µg/ml.
Assay type: functional
`NC(=O)[C@@H]1CC[C@@H]2CN1C(=O)N2OS(=O)(=O)[O-].[Na+]` [AVIBACTAM SODIUM] showed an MIC of over 16 µg/mL.

Each molecule was assayed on Escherichia coli (assay: Antibacterial activity against Escherichia coli DH10B transfected with pBC SK (-) KPC-3 by broth microdilution method). Settings: not given.
Assay type: functional
Molecule `NC(=O)[C@@H]1CC[C@@H]2CN1C(=O)N2OS(=O)(=O)[O-].[Na+]` [AVIBACTAM SODIUM] has an MIC of over 16 µg/mL.

Each molecule was assayed on Pseudomonas aeruginosa (assay: Synergistic antibacterial activity against Pseudomonas aeruginosa CL232 assessed as cefepime MIC at 4 ug/ml by broth microdilution method). Settings: dose 4 µg/ml.
Assay type: functional
Molecule `NC(=O)[C@@H]1CC[C@@H]2CN1C(=O)N2OS(=O)(=O)[O-].[Na+]` [AVIBACTAM SODIUM] has an MIC of over 16 µg/mL.

What follows are molecules tested on Acinetobacter baumannii (assay: Synergistic antibacterial activity against Acinetobacter baumannii PR359 producing OXA-23 assessed as meropenem MIC at 4 ug/ml by broth microdilution method). Settings: dose 4 µg/ml.
Assay type: functional
`NC(=O)[C@@H]1CC[C@@H]2CN1C(=O)N2OS(=O)(=O)[O-].[Na+]` [AVIBACTAM SODIUM] showed an MIC of over 16 µg/mL.

These molecules were tested on Pseudomonas aeruginosa (assay: Antibacterial activity against Pseudomonas aeruginosa 839 by broth microdilution method). Settings: not given.
Assay type: functional
`NC(=O)[C@@H]1CC[C@@H]2CN1C(=O)N2OS(=O)(=O)[O-].[Na+]` [AVIBACTAM SODIUM] showed an MIC of over 16 µg/mL.

Each molecule was assayed on Bacteria (assay: Inhibition of bacteria ADC-7 assessed as second order rate constant K2/K using nitrocefin as substrate). Settings: not given.
With `NC(=O)[C@@H]1CC[C@@H]2CN1C(=O)N2OS(=O)(=O)[O-].[Na+]` [AVIBACTAM SODIUM] the K was 3.9 10^3/M/s.

Each molecule was assayed on Acinetobacter baumannii (assay: Synergistic antibacterial activity against ADC deleted Acinetobacter baumannii transfected with pWH1266 producing OXA-24/40 assessed as cefepime MIC at 4 ug/ml by broth microdilution method). Settings: dose 4 µg/ml.
Assay type: functional
`NC(=O)[C@@H]1CC[C@@H]2CN1C(=O)N2OS(=O)(=O)[O-].[Na+]` [AVIBACTAM SODIUM] was tested, and the MIC was over 16 µg/mL.

These molecules were tested on Klebsiella pneumoniae (assay: Synergistic antibacterial activity against Klebsiella pneumoniae NY BS producing OXA-232 assessed as cefepime MIC at 4 ug/ml by broth microdilution method). Settings: dose 4 µg/ml.
Assay type: functional
`NC(=O)[C@@H]1CC[C@@H]2CN1C(=O)N2OS(=O)(=O)[O-].[Na+]` [AVIBACTAM SODIUM] was tested, and the MIC was 0.5 µg/mL.

The molecules below were run on Klebsiella pneumoniae (assay: Synergistic antibacterial activity against Klebsiella pneumoniae 1315/2198 producing KPC-3 assessed as cefepime MIC at 4 ug/ml by broth microdilution method). Settings: dose 4 µg/ml.
Assay type: functional
Summary of the method: as §1
`NC(=O)[C@@H]1CC[C@@H]2CN1C(=O)N2OS(=O)(=O)[O-].[Na+]` [AVIBACTAM SODIUM] was tested, and the MIC was at most 0.12 µg/mL.
